# Test results published in ChEMBL document CHEMBL2417509, “Synthesis and biological evaluation of prodigiosene conjugates of porphyrin, estrone and 4-hydroxytamoxifen” (2013).
# Legend:
# Assay type in all cases: functional
# MCF7 = test: Cytotoxicity against human MCF7 cells after 2 days by sulforhodamine B assay; conditions: MCF7, 48 h
# Method in brief: (§1)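 NCI60 multi-dose screen, 59 human tumour lines available. Cells exposed to compound across a 5-log mol/L concentration range for 2 days, then fixed and stained with sulphorhodamine B, optical density read. Growth inhibition calculated against time-zero control and untreated cells. GI50 derived from the dose series, average of two replicates.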
# BT-549 = test: Cytotoxicity against human BT549 cells after 2 days by sulforhodamine B assay; conditions: BT-549, 48 h; method in brief: as §1
# NCI-H23 = test: Cytotoxicity against human NCI-H23 cells after 2 days by sulforhodamine B assay; conditions: NCI-H23, 48 h; method in brief: as §1
# NCI-H460 = test: Cytotoxicity against human NCI-H460 cells after 2 days by sulforhodamine B assay; conditions: NCI-H460, 48 h; method in brief: as §1
# SF-268 = test: Cytotoxicity against human SF268 cells after 2 days by sulforhodamine B assay; conditions: SF-268, 48 h; method in brief: as §1
# MDA-MB-231 = test: Cytotoxicity against human MDA-MB-231 cells after 2 days by sulforhodamine B assay; conditions: MDA-MB-231, 48 h; method in brief: as §1
# PC-3 = test: Cytotoxicity against human PC3 cells after 2 days by sulforhodamine B assay; conditions: PC-3, 48 h; method in brief: as §1
# UACC-62 = test: Cytotoxicity against human UACC62 cells after 2 days by sulforhodamine B assay; conditions: UACC-62, 48 h
# Method in brief: (§2)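 NCI DTP NCI60 multi-dose screen (59 human tumour lines available). Cells exposed to compound over a 5-log mol/L concentration range for 2 days, then fixed and stained with sulphorhodamine B, with optical density read. Growth inhibition calculated relative to time-zero cells and untreated cells, giving GI50 (half-maximal growth inhibition concentration). Average of two replicates.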
# [1] = Cytotoxicity against human NCI-ADR-RES cells after 2 days by sulforhodamine B assay; conditions: 48 h; method in brief: as §1
# MDA-MB-468 = test: Cytotoxicity against human MDA-MB-468 cells after 2 days by sulforhodamine B assay; conditions: MDA-MB-468, 48 h; method in brief: as §1
# OVCAR-8 = test: Cytotoxicity against human OVCAR8 cells after 2 days by sulforhodamine B assay; conditions: OVCAR-8, 48 h; method in brief: as §1
# NCI-H322M = test: Cytotoxicity against human NCI-H322M cells after 2 days by sulforhodamine B assay; conditions: 48 h; method in brief: as §1
# SK-MEL-2 = test: Cytotoxicity against human SK-MEL-2 cells after 2 days by sulforhodamine B assay; conditions: SK-MEL-2, 48 h; method in brief: as §1
# SK-MEL-5 = test: Cytotoxicity against human SK-MEL-5 cells after 2 days by sulforhodamine B assay; conditions: SK-MEL-5, 48 h; method in brief: as §1
# HT-29 = test: Cytotoxicity against human HT-29 cells after 2 days by sulforhodamine B assay; conditions: HT-29, 48 h; method in brief: as §1
# HOP-62 = test: Cytotoxicity against human HOP62 cells after 2 days by sulforhodamine B assay; conditions: HOP-62, 48 h; method in brief: as §1
# 786-0 = test: Cytotoxicity against human 786-0 cells after 2 days by sulforhodamine B assay; conditions: 786-0, 48 h; method in brief: as §1
# HCT-116 = test: Cytotoxicity against human HCT116 cells after 2 days by sulforhodamine B assay; conditions: HCT-116, 48 h; method in brief: as §1
# HCC 2998 = test: Cytotoxicity against human HCC2998 cells after 2 days by sulforhodamine B assay; conditions: HCC 2998, 48 h; method in brief: as §1
# TK-10 = test: Cytotoxicity against human TK10 cells after 2 days by sulforhodamine B assay; conditions: TK-10, 48 h; method in brief: as §2
# HCT-15 = test: Cytotoxicity against human HCT15 cells after 2 days by sulforhodamine B assay; conditions: HCT-15, 48 h; method in brief: as §1
# UO-31 = test: Cytotoxicity against human UO31 cells after 2 days by sulforhodamine B assay; conditions: UO-31, 48 h; method in brief: as §2
# U-251 = test: Cytotoxicity against human U251 cells after 2 days by sulforhodamine B assay; conditions: U-251, 48 h; method in brief: as §2
# A498 = test: Cytotoxicity against human A498 cells after 2 days by sulforhodamine B assay; conditions: A498, 48 h; method in brief: as §1
# RXF 393 = test: Cytotoxicity against human RXF393 cells after 2 days by sulforhodamine B assay; conditions: RXF 393, 48 h; method in brief: as §1
# SW-620 = test: Cytotoxicity against human SW620 cells after 2 days by sulforhodamine B assay; conditions: SW-620, 48 h; method in brief: as §2
# [2] = Cytotoxicity against human Hs578T cells after 2 days by sulforhodamine B assay; conditions: Hs-578T, 48 h; method in brief: as §1
# SR = test: Cytotoxicity against human SR cells after 2 days by sulforhodamine B assay; conditions: 48 h; method in brief: as §2
# NCI-H226 = test: Cytotoxicity against human NCI-H226 cells after 2 days by sulforhodamine B assay; conditions: NCI-H226, 48 h; method in brief: as §1
# Malme-3M = test: Cytotoxicity against human MALME-3M cells after 2 days by sulforhodamine B assay; conditions: 48 h; method in brief: as §1
# SF-539 = test: Cytotoxicity against human SF539 cells after 2 days by sulforhodamine B assay; conditions: SF-539, 48 h; method in brief: as §1
# [3] = read-out: LC50 (the source's name)
compound,measurement,setting,value
CC/C(=C(/c1ccc(OCCN(C)C)cc1)c1ccc(OC(=O)CCC(=O)C2=C(C)/C(=C/c3[nH]c(-c4ccc[nH]4)cc3OC)N=C2C)cc1)c1ccccc1,GI50,MCF7,30 nM
same,LC50 (concentration giving 50% net cell kill),MCF7,39.9 µM
same,TGI,MCF7,2810 nM
same,GI50,BT-549,4.29 µM
same,LC50 (concentration killing 50% of cells present at time zero),BT-549,66.9 µM
same,TGI,BT-549,21.5 µM
same,GI50,NCI-H23,4.03 µM
same,LC50 (concentration killing 50% of cells),NCI-H23,70 µM
same,TGI,NCI-H23,18.7 µM
same,GI50,NCI-H460,3.52 µM
same,LC50,NCI-H460,> 100 µM
same,TGI,NCI-H460,14.4 µM
same,GI50,SF-268,2630 nM
same,LC50 (concentration killing 50% of cells),SF-268,> 100 µM
same,TGI,SF-268,18.3 µM
same,GI50,MDA-MB-231,450 nM
same,LC50,MDA-MB-231,20.3 µM
same,TGI,MDA-MB-231,2430 nM
same,GI50,PC-3,1780 nM
same,LC50 (concentration killing 50% of cells),PC-3,51.1 µM
same,TGI,PC-3,17.2 µM
same,GI50,UACC-62,1810 nM
same,TGI,UACC-62,3.78 µM
same,CC50,UACC-62; [3],7.88 µM
same,GI50,[1],3.63 µM
same,TGI,[1],16.1 µM
same,CC50,[1]; [3],74.5 µM
same,GI50,MDA-MB-468,3.06 µM
same,LC50,MDA-MB-468,61.3 µM
same,TGI,MDA-MB-468,15.5 µM
same,GI50,OVCAR-8,2760 nM
same,LC50,OVCAR-8,68 µM
same,TGI,OVCAR-8,10.9 µM
same,GI50,NCI-H322M,11.6 µM
same,LC50 (concentration killing 50% of cells),NCI-H322M,57.5 µM
same,TGI,NCI-H322M,25.7 µM
same,GI50,SK-MEL-2,2450 nM
same,LC50,SK-MEL-2,25.3 µM
same,TGI,SK-MEL-2,6.42 µM
same,GI50,SK-MEL-5,1530 nM
same,LC50 (concentration killing 50% of cells),SK-MEL-5,5.25 µM
same,TGI,SK-MEL-5,3.22 µM
same,GI50,HT-29,440 nM
same,LC50,HT-29,45.7 µM
same,TGI,HT-29,11.1 µM
same,GI50,HOP-62,1430 nM
same,TGI,HOP-62,4.07 µM
same,CC50,HOP-62; [3],49 µM
same,GI50,786-0,2190 nM
same,LC50 (concentration killing 50% of cells),786-0,> 100 µM
same,TGI,786-0,5.77 µM
same,GI50,HCT-116,820 nM
same,LC50 (concentration killing 50% of cells vs time zero),HCT-116,> 100 µM
same,TGI,HCT-116,3.28 µM
same,GI50,HCC 2998,3.83 µM
same,LC50 (50% lethal concentration),HCC 2998,39.9 µM
same,TGI,HCC 2998,14.3 µM
same,GI50,TK-10,4.9 µM
same,LC50,TK-10,41.7 µM
same,TGI,TK-10,15.8 µM
same,GI50,HCT-15,930 nM
same,LC50,HCT-15,> 100 µM
same,TGI,HCT-15,4.58 µM
same,GI50,UO-31,1700 nM
same,LC50,UO-31,30.1 µM
same,TGI,UO-31,5.1 µM
same,GI50,U-251,1520 nM
same,LC50,U-251,33.2 µM
same,TGI,U-251,7.17 µM
same,GI50,A498,2960 nM
same,LC50,A498,44.2 µM
same,TGI,A498,16.8 µM
same,GI50,RXF 393,2350 nM
same,LC50 (concentration killing 50% of cells),RXF 393,73.3 µM
same,TGI,RXF 393,13 µM
same,GI50,SW-620,760 nM
same,LC50 (concentration killing 50% of cells),SW-620,> 100 µM
same,TGI,SW-620,2600 nM
same,GI50,[2],1150 nM
same,TGI,[2],4.68 µM
same,CC50,[2]; [3],64.6 µM
same,GI50,SR,690 nM
same,LC50 (concentration giving 50% net cell kill),SR,> 100 µM
same,TGI,SR,5.43 µM
same,GI50,NCI-H226,6.53 µM
same,LC50,NCI-H226,> 100 µM
same,TGI,NCI-H226,25.2 µM
same,GI50,Malme-3M,2730 nM
same,LC50,Malme-3M,78.4 µM
same,TGI,Malme-3M,6.53 µM
same,GI50,SF-539,2620 nM
same,LC50,SF-539,40.3 µM
same,TGI,SF-539,9.55 µM
